The source made the active and inactive calls. No cut-off for these calls is given here.
Tests used:
Homo sapiens [1] = organism: Homo sapiens; assay: Activation of purified human antithrombin-mediated inhibition of thrombin assessed as second order association rate constant for chromogenic substrate hydrolysis by microplate reader based assay
[2] = Binding affinity to purified human antithrombin at 128 uM by isothermal titration calorimetry
Homo sapiens [3] = organism: Homo sapiens; assay: Activation of antithrombin L99F mutant in type 2 antithrombin deficiency patient plasma assessed as inhibition of S-2238 hydrolysis at 148 uM incubated for 5 mins in presence of mouse Py-4-1 cells (reference value: 33.22 +/- 2.93%); format: cell-free; set-up: scale not given: the % may be the effect or the level left
Homo sapiens [4] = organism: Homo sapiens; assay: Induction of conformational changes in purified human antithrombin assessed as induction of antithrombin polymer formation up to 14.8 uM at 37 or 42 degC incubated for 2 days in presence of urea by native PAGE
Outline: (§1)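 Antithrombin incubated with compound up to 14.8 μM at 37 or 42 °C for 2 days; latent form and polymers assessed by immunoelectrophoresis on 8% (w/v) nondenaturing PAGE with or without 7 M urea.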

Homo sapiens [5] = organism: Homo sapiens; assay: Activation of purified human antithrombin-low affinity heparin interaction assessed as antithrombin-mediated inhibition of factor 10a by measuring as second order association rate constant for chromogenic substrate hydrolysis at 1 uM by microplate reader based assay
Homo sapiens [6] = organism: Homo sapiens; assay: Activation of antithrombin in healthy human plasma assessed as inhibition of S-2238 hydrolysis at 148 uM incubated for 5 mins in presence of mouse Py-4-1 cells; format: cell-free; set-up: scale not given: the % may be the effect or the level left
Homo sapiens [7] = organism: Homo sapiens; assay: Induction of conformational changes in purified human antithrombin assessed as induction of transition latent conformation up to 14.8 uM at 37 or 42 degC incubated for 2 days in presence of urea by native PAGE; outline: as §1
[8] = Activation of purified human antithrombin-unfractionated heparin interaction assessed as change in antithrombin intrinsic fluorescence by fluorescence spectrophotometry
Outline: (§2)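 Antithrombin intrinsic fluorescence emission at 340 nm titrated with UFH (alone or after antithrombin preincubation with 37 μM compound) at room temperature, I = 0.15, 20 mM NaPO4, 100 mM NaCl, 0.1 mM EDTA, 0.1% PEG 8000, pH 7.4. Each point averaged from 100 readings at 1 s intervals; Kd obtained by data fitting.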

Homo sapiens [9] = organism: Homo sapiens; assay: Activation of purified human antithrombin-low affinity heparin interaction assessed as antithrombin-mediated inhibition of thrombin by measuring as second order association rate constant for chromogenic substrate hydrolysis at 1 uM by microplate reader based assay
Homo sapiens [10] = organism: Homo sapiens; assay: Activation of antithrombin in healthy human plasma assessed as inhibition of S-2238 hydrolysis at 148 uM incubated for 5 mins in presence of 1 uM unfractionated heparin; format: cell-free; set-up: scale not given: the % may be the effect or the level left
Homo sapiens [11] = organism: Homo sapiens; assay: Induction of conformational changes in purified human antithrombin assessed as induction of antithrombin polymer formation up to 14.8 uM at 37 or 42 degC incubated for 2 days in absence of urea by native PAGE; outline: as §1
Homo sapiens [12] = organism: Homo sapiens; assay: Activation of purified human antithrombin-high affinity heparin interaction assessed as antithrombin-mediated inhibition of thrombin by measuring as second order association rate constant for chromogenic substrate hydrolysis at 1 uM by microplate reader based assay
Homo sapiens [13] = organism: Homo sapiens; assay: Induction of conformational changes in purified human antithrombin assessed as induction of transition latent conformation up to 14.8 uM at 37 or 42 degC incubated for 2 days in absence of urea by native PAGE; outline: as §1
Homo sapiens [14] = organism: Homo sapiens; assay: Activation of purified human antithrombin-mediated inhibition of factor 10a assessed as second order association rate constant for chromogenic substrate hydrolysis by microplate reader based assay
Homo sapiens [15] = organism: Homo sapiens; assay: Activation of citrullinated human antithrombin-mediated inhibition of factor 10a assessed as chromogenic substrate hydrolysis at 14.8 uM in presence of rabbit skeletal muscle […]; set-up: scale not given: the % may be the effect or the level left
Outline: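 Plasma-purified antithrombin (1 mg/mL) incubated with rabbit skeletal muscle PAD IV (50:1 molar ratio antithrombin/PAD) ± 14.8 μM compound in 100 mM Tris-HCl, 5 mM CaCl2, pH 7.4, 37 °C, 15 min; stopped with 50 mM EDTA. Residual anti-FXa activity by chromogenic assay with heparin, bovine FXa, S-2765, A405. Two experiments in triplicate, % of antithrombin alone.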

Homo sapiens [16] = organism: Homo sapiens; assay: Activation of purified human antithrombin-high affinity heparin interaction assessed as antithrombin-mediated inhibition of factor 10a by measuring as second order association rate constant for chromogenic substrate hydrolysis at 1 uM by microplate reader based assay
[17] = molecular target: T1, Antithrombin (Homo sapiens) (UniProt Q15950); assay: Activation of purified human antithrombin-unfractionated heparin assessed as change in antithrombin intrinsic fluorescence at 37 uM by fluorescence spectrophotometry relative to untreated heparin control; outline: as §2
T1 sequence (whole entry): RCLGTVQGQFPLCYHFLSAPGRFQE

Homo sapiens [18] = organism: Homo sapiens; assay: Activation of antithrombin L99F mutant in type 2 antithrombin deficiency patient plasma assessed as inhibition of S-2238 hydrolysis at 148 uM incubated for 5 mins in presence of 1 uM unfractionated heparin (reference value: 33.22 +/- 2.93%); format: cell-free; set-up: scale not given: the % may be the effect or the level left
[19] = Binding affinity to purified human antithrombin at 64 uM by isothermal titration calorimetry
[20] = Binding affinity to purified human antithrombin at 64 uM in presence of 37 uM d-myo-inositol 3,4,5,6-tetrakisphosphate by isothermal titration calorimetry

K (Homo sapiens [1]) [M⁻¹ s⁻¹] | Kd [2] [nM] | Activity (Homo sapiens [3]) [%] | Activity (Homo sapiens [4]) | K (Homo sapiens [5]) [M⁻¹ s⁻¹] | Activity (Homo sapiens [6]) [%] | Activity (Homo sapiens [7]) | Kd [8] [nM] | K (Homo sapiens [9]) [M⁻¹ s⁻¹] | Activity (Homo sapiens [10]) [%] | Activity (Homo sapiens [11]) | K (Homo sapiens [12]) [M⁻¹ s⁻¹] | Activity (Homo sapiens [13]) | K (Homo sapiens [14]) [M⁻¹ s⁻¹] | Activity (Homo sapiens [15]) [%] | K (Homo sapiens [16]) [M⁻¹ s⁻¹] | fold change (FC) [17] | Activity (Homo sapiens [18]) [%] | Kd [19] [nM] | Kd [20] [nM] | Structure (SMILES)
23000 | 45 | 37.2 | inactive | 87000 | 101 | inactive | 45 | 683000 | 97.3 | inactive | 3.28e+06 | inactive | 12000 | 30 | 2.28e+06 | 2.3 | 40 |  |  | O=P(O)(O)O[C@@H]1[C@@H](OP(=O)(O)O)[C@H](OP(=O)(O)O)[C@@H](O)[C@@H](O)[C@H]1OP(=O)(O)O
 |  |  |  |  |  |  |  |  |  |  |  |  |  |  |  |  |  | 273 | 18.8 | CO[C@H]1O[C@H](COS(=O)(=O)O)[C@@H](O[C@@H]2O[C@@H](C(=O)O)[C@@H](O[C@H]3O[C@H](COS(=O)(=O)O)[C@@H](O[C@@H]4O[C@H](C(=O)O)[C@@H](O[C@H]5O[C@H](COS(=O)(=O)O)[C@@H](O)[C@H](O)[C@H]5NS(=O)(=O)O)[C@H](O)[C@H]4O)[C@H](OS(=O)(=O)O)[C@H]3NS(=O)(=O)O)[C@H](O)[C@H]2OS(=O)(=O)O)[C@H](O)[C@H]1NS(=O)(=O)O [FONDAPARINUX SODIUM]

— ChEMBL document CHEMBL2163224, “In silico discovery of a compound with nanomolar affinity to antithrombin causing partial activation and increased heparin affinity” (J Med Chem, 2012)
